Results on 3 compounds are retold here after ChEMBL document CHEMBL4257469, “Deciphering the role of hydrophobic and hydrophilic bile acids in angiogenesis using in vitro and in vivo model systems” (Medchemcomm, 2017).

For series [1], the species on record is Danio rerio. Description: Pro-angiogenic activity in Tg(fli:eGFP) zebrafish embryo assessed as sprouting of vessels at 6.25 uM after 72 hrs post fertilization by fluorescence microscopic analysis. It is filed as functional, organism-based. In short, it runs like this: (§1)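 Tg(fli1:eGFP) zebrafish embryos were selected at 48 hpf, 20–25 per well, and exposed to bile acids at 6.25, 12.5 and 25 μM in embryo water from DMSO stocks. Vehicle was 0.1% DMSO. At 72 hpf the solutions were replaced with fresh embryo water. Embryos were anesthetized with tricaine and imaged by stereo and fluorescence microscopy for sub-intestinal vessel sprouting and branching. Two experiments, 50 embryos per group.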

Series [2] relates to HUVEC. Description: Cytotoxicity against HUVEC assessed as reduction in cell death up to 12.5 uM after 24 hrs by MTT assay. The class given is cell-based. The note with it: human. In a few lines: (§2)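 HUVECs (passages 2–5, complete EBM-2) seeded at 5 × 10³ cells/well and left 24 h to adhere. Serum-starved 4 h, then exposed to bile acids (serial dilutions, 100 to 6.25 μM) in complete medium for 24 h. MTT added for 4 h at 37 °C, formazan dissolved in DMSO, absorbance read at 550 nm. Run in triplicate; three independent experiments.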

Series [3] deals with HUVEC. Kind of series: Cytotoxicity against HUVEC assessed as reduction in cell viability at 6.25 to 100 uM after 24 hrs by MTT assay. The class given is cell-based. The note with it: human. In a few lines:
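HUVECs at passages 2–5 were seeded at 5 × 10^3 cells per well in complete EBM-2 and allowed to adhere for 24 h. They were serum-starved 4 h, then given serially diluted bile acids (100 to 6.25 μM) in complete medium for 24 h. MTT was added for 4 h at 37 °C. Formazan was dissolved in DMSO and absorbance read at 550 nm. Three independent experiments.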
On the technique in general: Tetrazolium assays rely on reduction of a dye to a coloured formazan, in cell work by metabolically active cells.

For series [4], the species on record is Danio rerio. Kind of series: Pro-angiogenic activity in Tg(fli:eGFP) zebrafish embryo assessed as thickening of vessels at 6.25 uM after 72 hrs post fertilization by fluorescence microscopic analysis. The class given is functional, organism-based. In short, it runs like this:
as §1

Series [5] concerns HUVEC. Description: Antiangiogenic activity in HUVEC assessed as inhibition of endothelial tube formation at 25 uM after overnight incubation by inverted microscopic analysis. It is filed as functional, cell-based. The note with it: Homo sapiens. In short, it runs like this: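 HUVECs at passages 2–5 were seeded at 2 × 10^5 cells per well on a gelled basement membrane matrix, made as Matrigel mixed 1:1 with plain EBM-2. Bile acids were added at 12.5 and 25 μM, with DMSO as vehicle control, and cells were treated overnight. Bright-field images were taken at 10× from five fields per well. Nodes and tube lengths were quantified. Runs were in triplicate; statistics by one-way ANOVA (Dunnett).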

The species entered for series [6] is Danio rerio. Kind of series: Antiangiogenic activity in Tg(fli:eGFP) zebrafish embryo assessed as abnormality in vasculature in developing embryos at 25 uM after 72 hrs post fertilization by fluorescence microscopic analysis. It is filed as functional, organism-based. The following applies: 12.5 uM, in the assay text read “12.5 uM” for “25 uM”. In short, it runs like this: as §1

The species entered for series [7] is Danio rerio. Kind of series: Toxicity in zebrafish embryo assessed as reduction in embryo survival up to 50 uM. It is filed as organism-based. The note with it: in vivo.
Series [8] is filed under the species Danio rerio. Description: Toxicity in Tg(fli:eGFP) zebrafish embryo assessed as embryo death at 25 uM after 72 hrs post fertilization by fluorescence microscopic analysis. The following applies: in vivo. The class given is organism-based. In a few lines: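 Tg(fli1:eGFP) embryos selected at 48 hpf, 20–25 per well, raised at 28.5 °C. Bile acids (DMSO stock, diluted in embryo water) given at 6.25, 12.5 or 25 μM; 0.1% DMSO as vehicle control. Solutions replaced with fresh water at 72 hpf, embryos anaesthetised with tricaine and sub-intestinal vessels imaged by fluorescence. Scored as percentage of embryos; two experiments, 50 embryos/group.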

For series [9], the species on record is Danio rerio. Kind of series: Antiangiogenic activity in Tg(fli:eGFP) zebrafish embryo assessed as vascular modification by measuring formation of irregular pattern of branches at 12.5 uM after 72 hrs post fertilization by fluorescence microscopic analysis. The class given is functional, organism-based. In short, it runs like this:
as §1

Series [10] has as its system HUVEC. Kind of series: Decrease in VEGFR1 m-RNA expression in HUVEC at 12.5 uM after 12 to 24 hrs by RT-qPCR analysis relative to control. It is filed as functional, Homo sapiens. In a few lines:
(§3)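 HUVECs treated with 12.5 μM bile acid or DMSO for 12 and 24 h. Total RNA extracted and 1 μg reverse-transcribed. SYBR-green qPCR for VEGFR1/VEGFR2: 95 °C 10 min, then 40 cycles of 95 °C 5 s / 60 °C 30 s. ΔΔCT normalised to GAPDH and expressed as fold change over control; repeated twice.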
(In general: In qPCR the cycle at which signal appears reflects the starting amount.)

For series [11], the system named is HUVEC. Kind of series: Antiangiogenic activity in HUVEC assessed as decrease in tube length at 12.5 uM after overnight incubation by inverted microscopic analysis. The note with it: Homo sapiens. The class given is functional, cell-based. In a few lines:
(§4)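 Wells coated with Matigel:plain EBM-2 (1:1). HUVECs added at 2 × 10⁵ cells/well with bile acid (12.5 or 25 μM) or vehicle and left overnight. Bright-field images at 10× from five fields per well; nodes and tube lengths counted. Triplicate, three independent experiments; one-way ANOVA with Dunnett's test.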

For series [12], the species on record is Danio rerio. Description: Toxicity in Tg(fli:eGFP) zebrafish embryo assessed as embryo death at 3 uM after 72 hrs post fertilization by fluorescence microscopic analysis. It is filed as organism-based. The note with it: in vivo.
The test system of series [13] is HUVEC. Description: Cytotoxicity against HUVEC assessed as cell death after 24 hrs by MTT assay relative to control. The note with it: human.
Series [14] concerns HUVEC. Description: Antimigratory activity in HUVEC assessed as reduction in wound healing at 12.5 uM after 18 to 24 hrs by phase contrast microscopic analysis. It is filed as functional, cell-based. The note with it: Homo sapiens. In short, it runs like this:
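HUVECs grown to a confluent monolayer in 12-well plates and serum-deprived overnight. Scratched with a p200 tip, washed with DPBS, then given complete EBM-2 with 12.5 μM bile acid or DMSO vehicle. Imaged from a marked reference point at 0 h and after 18–24 h (phase contrast, 10×); percentage of migrated cells versus control. Triplicate; Dunnett's test.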

In series [15] the test system is HUVEC. Description: Cytotoxicity against HUVEC assessed as cell death at 100 uM after 24 hrs by MTT assay relative to control. It is filed as cell-based. The note with it: human. In a few lines: as §2
The subject of series [16] is HUVEC. Description: Antiangiogenic activity in HUVEC assessed as inhibition of endothelial tube formation at 12.5 to 25 uM after overnight incubation by inverted microscopic analysis. It is filed as functional, cell-based. The following applies: Homo sapiens. In a few lines:
as §4

In series [17] the test system is HUVEC. Description: Antiangiogenic activity in HUVEC assessed as decrease in number of nodes at 12.5 uM after overnight incubation by inverted microscopic analysis. It is filed as functional, cell-based. The note with it: Homo sapiens. In short, it runs like this:
as §4

For series [18], the species on record is Danio rerio. Description: Toxicity in zebrafish embryo assessed as reduction in embryo survival at 3.25 uM. The class given is organism-based. The note with it: in vivo.
For series [19], the system named is HUVEC. Description: Antiangiogenic activity in HUVEC assessed as induction of irregular stress fiber formation at 12.5 uM after overnight incubation by FITC-conjugated phalloidin staining based confocal microscopic analysis. It is filed as functional, cell-based. The following applies: Homo sapiens. In a few lines:
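HUVECs grown to 70% confluency on coverslips and treated with bile acids overnight. Fixed in 4% paraformaldehyde for 5 min and blocked with 1% BSA/0.1% Triton X-100 for 2 h. Stained with anti-VE-cadherin (1:200, 4 °C overnight) plus Alexa-488 secondary, FITC-phalloidin (1:100) for F-actin, and DAPI. Confocal imaging; repeated twice.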

For series [20], the system named is HUVEC. Kind of series: Decrease in VEGFR2 m-RNA expression in HUVEC at 12.5 uM after 12 to 24 hrs by RT-qPCR analysis relative to control. It is filed as functional, Homo sapiens. In a few lines: as §3
The subject of series [21] is HUVEC. Kind of series: Cytotoxicity against HUVEC assessed as reduction in cell viability at >25 uM after 24 hrs by MTT assay. The class given is cell-based. The following applies: human. In short, it runs like this:
as §2

The species named for series [22] is Danio rerio. Kind of series: Antiangiogenic activity in Tg(fli:eGFP) zebrafish embryo assessed as effect on phynotypic changes at 6.25 to 12.5 uM after 72 hrs post fertilization by fluorescence microscopic analysis. It is filed as functional, organism-based. In a few lines: as §1

Activity calls are given as the source filed them. The rule behind the calls is not given here.

Consider `C[C@H](CCC(=O)O)[C@H]1CC[C@H]2[C@@H]3CC[C@@H]4C[C@H](O)CC[C@]4(C)[C@H]3C[C@H](O)[C@]12C` [DEOXYCHOLIC ACID], for which the outcome in the series listed under Danio rerio [1], in the series filed under Danio rerio [4], in the series with HUVEC [5], in the series filed under Danio rerio [6] and in the series filed under Danio rerio [9] was Active. For the same compound, the Activity entry is “Non-Toxic” in the series on HUVEC [2], “Non-Toxic” with HUVEC [3], “Non-Toxic” in the series listed under Danio rerio [7] and “Toxic” in the series listed under Danio rerio [8].

Take `C[C@H](CCC(=O)O)[C@H]1CC[C@H]2[C@@H]3CC[C@@H]4C[C@H](O)CC[C@]4(C)[C@H]3CC[C@]12C` [LITHOCHOLIC ACID]: the “fold change (FC)” value with HUVEC [10] and in the series with HUVEC [20] was 2 each time. For the same compound, the Activity entry is “Non-Toxic” in the series with HUVEC [2]; “Toxic” in the series filed under Danio rerio [12]; “Toxic” with HUVEC [13]; 75% with HUVEC [15]; “Toxic” in the series filed under Danio rerio [18]; “Toxic” in the series on HUVEC [21]. The outcome in the series on HUVEC [11], in the series on HUVEC [14], with HUVEC [16], with HUVEC [17] and with HUVEC [19] was Active.

As to `C[C@H](CCC(=O)O)[C@H]1CC[C@H]2[C@@H]3[C@H](O)C[C@@H]4C[C@H](O)CC[C@]4(C)[C@H]3C[C@H](O)[C@]12C` [CHOLIC ACID], the Activity result with HUVEC [2], in the series with HUVEC [3] and in the series filed under Danio rerio [7] was “Non-Toxic” throughout. In the series on HUVEC [5], the outcome was Active. Besides, the outcome in the series filed under Danio rerio [22] was inactive.
